Drawing on ChEMBL document CHEMBL1129461 (J Med Chem, 1996), this text covers IC50 for eleven compounds.

In test [1] the target is Protein kinase C eta type (Homo sapiens, UniProt P24723). Put plainly: Evaluated against recombinant human Protein kinase C eta. The procedure, abridged: (§1)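 Recombinant human PKC isozymes expressed in SF9 cells via baculovirus, partly purified (50–90%). 32P transfer from 30 μM [32P]ATP to 200 μg/mL histone IIIS in 20 mM Hepes pH 7.5, 10 mM MgCl2, EGTA, CaCl2, phosphatidylserine, and diacylglycerol at the isozyme-dependent level giving half-maximal activation. 10 min at 30 °C, TCA stop, filter counting. No-lipid background subtracted.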

Test [2] has as its target T1, Protein kinase C beta type (Homo sapiens, UniProt P05771). Briefly: Evaluated against recombinant human Protein kinase C beta 2. The gist of the method: as §1
For test [3], the target named is Protein kinase C delta type (Homo sapiens, UniProt Q05655). Briefly: Evaluated against recombinant human Protein kinase C delta. The gist of the method:
as §1

Test [4] concerns the target T1, Protein kinase C beta type. Briefly: Evaluated against recombinant human Protein kinase C beta 1. The gist of the method:
as §1

Test [5] in a line: Evaluated against bovine heart Protein Kinase A (PKA).
Test [6] has as its target Protein kinase C gamma type (Homo sapiens, UniProt P05129). Put plainly: Evaluated against recombinant human Protein kinase C gamma. The procedure, abridged:
as §1

For test [7], the target named is Protein kinase C alpha type (Homo sapiens, UniProt P17252). Put plainly: Evaluated against recombinant human Protein kinase C alpha. The procedure, abridged:
as §1

Test [8] addresses T2, Protein kinase C epsilon type (Homo sapiens, UniProt Q02156).
T2 sequence (Q02156 whole entry): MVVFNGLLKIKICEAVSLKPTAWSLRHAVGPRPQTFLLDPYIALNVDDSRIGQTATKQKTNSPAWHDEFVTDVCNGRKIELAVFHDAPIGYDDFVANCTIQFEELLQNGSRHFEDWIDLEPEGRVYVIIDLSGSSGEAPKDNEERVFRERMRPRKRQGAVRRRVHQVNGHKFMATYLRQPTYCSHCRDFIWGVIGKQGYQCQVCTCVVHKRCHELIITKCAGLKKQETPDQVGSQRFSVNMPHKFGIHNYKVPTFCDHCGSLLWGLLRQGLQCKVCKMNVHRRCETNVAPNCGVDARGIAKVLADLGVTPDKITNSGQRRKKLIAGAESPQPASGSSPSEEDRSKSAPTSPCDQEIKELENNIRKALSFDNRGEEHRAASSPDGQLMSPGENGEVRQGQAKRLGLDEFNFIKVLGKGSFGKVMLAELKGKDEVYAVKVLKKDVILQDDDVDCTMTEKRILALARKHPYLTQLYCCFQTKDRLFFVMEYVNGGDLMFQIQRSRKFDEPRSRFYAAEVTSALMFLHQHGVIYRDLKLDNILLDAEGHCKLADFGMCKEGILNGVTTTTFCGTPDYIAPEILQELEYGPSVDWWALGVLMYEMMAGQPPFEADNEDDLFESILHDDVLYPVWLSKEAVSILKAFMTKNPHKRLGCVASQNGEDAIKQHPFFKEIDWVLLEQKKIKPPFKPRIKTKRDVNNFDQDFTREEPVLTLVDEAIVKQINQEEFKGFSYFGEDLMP
Briefly: Evaluated against recombinant human Protein kinase C epsilon. The gist of the method:
as §1

T1 sequence (P05771 whole entry): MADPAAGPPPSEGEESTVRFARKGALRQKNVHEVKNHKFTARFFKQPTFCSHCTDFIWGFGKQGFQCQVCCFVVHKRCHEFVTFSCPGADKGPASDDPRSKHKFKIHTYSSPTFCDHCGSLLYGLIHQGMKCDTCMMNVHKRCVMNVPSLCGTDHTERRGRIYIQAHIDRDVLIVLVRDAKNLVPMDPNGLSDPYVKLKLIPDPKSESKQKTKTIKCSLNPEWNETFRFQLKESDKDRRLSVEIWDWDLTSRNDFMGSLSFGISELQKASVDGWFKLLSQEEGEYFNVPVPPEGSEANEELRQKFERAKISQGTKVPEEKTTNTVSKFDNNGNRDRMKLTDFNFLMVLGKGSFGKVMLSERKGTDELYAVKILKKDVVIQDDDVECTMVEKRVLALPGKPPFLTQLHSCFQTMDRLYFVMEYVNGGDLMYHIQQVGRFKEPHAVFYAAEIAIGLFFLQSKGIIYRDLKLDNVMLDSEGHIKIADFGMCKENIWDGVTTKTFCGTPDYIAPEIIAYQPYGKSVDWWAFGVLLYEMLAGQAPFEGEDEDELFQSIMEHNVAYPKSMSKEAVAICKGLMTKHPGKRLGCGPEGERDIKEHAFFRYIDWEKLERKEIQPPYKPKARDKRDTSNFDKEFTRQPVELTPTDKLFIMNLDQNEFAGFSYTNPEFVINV
Protein kinase C delta type, sequence (Q05655 whole entry): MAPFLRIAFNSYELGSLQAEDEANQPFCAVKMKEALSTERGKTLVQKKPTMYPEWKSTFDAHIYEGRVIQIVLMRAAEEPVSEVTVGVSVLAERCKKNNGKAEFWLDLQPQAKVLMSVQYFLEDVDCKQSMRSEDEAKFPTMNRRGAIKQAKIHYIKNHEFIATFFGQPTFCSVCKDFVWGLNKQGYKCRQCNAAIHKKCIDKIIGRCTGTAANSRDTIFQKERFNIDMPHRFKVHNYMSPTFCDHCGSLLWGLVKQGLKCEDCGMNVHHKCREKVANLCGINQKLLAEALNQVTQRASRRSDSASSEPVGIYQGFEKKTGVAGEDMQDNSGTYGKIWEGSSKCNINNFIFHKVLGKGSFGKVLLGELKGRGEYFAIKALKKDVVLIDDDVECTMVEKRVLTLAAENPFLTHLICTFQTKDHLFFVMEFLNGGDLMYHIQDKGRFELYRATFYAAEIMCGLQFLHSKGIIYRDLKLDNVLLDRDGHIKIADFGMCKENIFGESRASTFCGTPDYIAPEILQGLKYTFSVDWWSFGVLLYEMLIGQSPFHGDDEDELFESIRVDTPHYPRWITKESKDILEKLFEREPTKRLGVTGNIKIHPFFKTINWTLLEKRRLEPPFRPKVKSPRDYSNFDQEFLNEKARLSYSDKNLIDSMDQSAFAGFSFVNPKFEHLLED
Protein kinase C eta type, sequence (P24723 whole entry): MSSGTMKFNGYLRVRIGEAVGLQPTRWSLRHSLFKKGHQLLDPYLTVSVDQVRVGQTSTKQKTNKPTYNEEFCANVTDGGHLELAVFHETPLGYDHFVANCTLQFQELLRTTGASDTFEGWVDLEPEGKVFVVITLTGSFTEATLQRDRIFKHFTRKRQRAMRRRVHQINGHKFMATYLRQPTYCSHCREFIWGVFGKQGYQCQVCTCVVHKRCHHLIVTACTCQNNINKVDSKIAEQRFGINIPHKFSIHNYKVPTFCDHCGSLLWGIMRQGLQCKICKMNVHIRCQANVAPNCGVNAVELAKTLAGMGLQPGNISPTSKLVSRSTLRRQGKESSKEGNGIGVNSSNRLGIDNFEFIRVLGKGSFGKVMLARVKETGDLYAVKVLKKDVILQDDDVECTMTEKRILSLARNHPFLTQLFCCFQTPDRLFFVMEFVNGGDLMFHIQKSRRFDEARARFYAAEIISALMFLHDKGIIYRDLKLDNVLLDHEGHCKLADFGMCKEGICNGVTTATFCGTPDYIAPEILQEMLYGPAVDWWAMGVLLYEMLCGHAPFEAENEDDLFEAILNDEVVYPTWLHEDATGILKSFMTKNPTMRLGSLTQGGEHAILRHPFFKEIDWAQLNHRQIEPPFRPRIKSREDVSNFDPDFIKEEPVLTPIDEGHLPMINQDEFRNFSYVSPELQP

Usually IC50 stands for the point on the concentration scale where inhibition reaches its midpoint. Consider `O=C(NC1CNCCCC1OC(=O)c1cc(O)c(C(=O)c2c(O)cccc2C(=O)O)c(O)c1)c1ccc(O)cc1` (racemic), for which the IC50 is 20 nM in test [1]; 30 nM in test [2]; 23 nM in test [3]; 30 nM in test [4]; 60 nM in test [5]; 30 nM in test [6]. Also, the IC50 in test [7] was 67 nM.

Regarding `O=C(OC1CNCC1Cc1ccc(O)cc1)c1cc(O)c(C(=O)c2c(O)cccc2C(=O)O)c(O)c1` (stereo not drawn), the half-inhibitory concentration (IC50) is 1800 nM in test [8]; 20 nM in test [1]; 30 nM in test [2]; 5 nM in test [3]; 10 nM in test [4]; 40 nM in test [6]. Also, the IC50 in test [7] was found to be 260 nM.

For the compound `COC(=O)c1cccc(O)c1C(=O)c1c(O)cc(C(=O)OC2CCCC2Cc2ccc(O)cc2)cc1O` (stereo not drawn), the IC50 in test [8] is 4500 nM; in test [1], 40 nM; in test [2], 90 nM; in test [3], 50 nM; in test [4], 100 nM; in test [5] it was > 50000 nM. For the same compound, the figures for the IC50 in test [6] and in test [7] were 1700 nM and 1400 nM, respectively.

With `O=C(OC1CCCC1Cc1ccc(O)cc1)c1cc(O)c(C(=O)c2c(O)cccc2C(=O)O)c(O)c1` (stereo in doubt; 20b), the IC50 in test [8] came to 500 nM; in test [1], 10 nM; in test [2], 20 nM; in test [3], 30 nM; in test [4], 20 nM; in test [6], 130 nM. In addition, the concentration for half-maximal inhibition (IC50) in test [7] is 160 nM.

In the case of `O=C(OCC(Cc1ccc(O)cc1)NS(=O)(=O)c1ccc2ccccc2c1)c1cc(O)c(C(=O)c2c(O)cccc2C(=O)O)c(O)c1` (stereo not drawn), the IC50 in test [8] is 39000 nM; in test [1], 35000 nM; in test [2], 1800 nM; in test [3], 2600 nM; in test [4] it was 2800 nM; in test [5] it was > 50000 nM. The values for the IC50 in test [6] and in test [7] were 2700 nM and 3200 nM, respectively.

Regarding `O=C(NC(COC(=O)c1cc(O)c(C(=O)c2c(O)cccc2C(=O)O)c(O)c1)Cc1ccc(O)cc1)c1ccc(O)cc1` (stereo not drawn), the 50% inhibitory concentration (IC50) is > 50000 nM in test [8]; 2300 nM in test [1]; 3000 nM in test [2]; 820 nM in test [3]; 3600 nM in test [4]; > 50000 nM in test [5]. Further, the 50% inhibitory concentration (IC50) in test [6] is 2900 nM; in test [7], 18000 nM.

Consider `O=C(OCCCc1ccc(O)cc1)c1cc(O)c(C(=O)c2c(O)cccc2C(=O)O)c(O)c1`, for which the 50% inhibitory concentration (IC50) is 4100 nM in test [8]; < 50 nM in test [1]; 270 nM in test [2]; 130 nM in test [3]; 210 nM in test [4]; > 50000 nM in test [5]. For the same compound, the IC50 was determined as 830 nM in test [6] and 1900 nM in test [7].

In the case of `O=C(NC(COC(=O)c1cc(O)c(C(=O)c2c(O)cccc2C(=O)O)c(O)c1)Cc1ccc(O)cc1)c1ccccc1` (stereo not drawn), the half-maximal inhibitory concentration (IC50) was > 50000 nM in test [8]; 18000 nM in test [1]; 2800 nM in test [2]; 22000 nM in test [3]; > 50000 nM in test [5]; 45000 nM in test [7].

For `O=C(NC1CCCC1OC(=O)c1cc(O)c(C(=O)c2c(O)cccc2C(=O)O)c(O)c1)c1ccc(O)cc1` (stereo not drawn), the 50% inhibitory concentration (IC50) in test [8] was 50 nM; in test [1] it was 0.6 nM; in test [2], 50 nM; in test [3], 0.9 nM; in test [4] it was 40 nM; in test [6] it was 10 nM. In addition, the IC50 in test [7] is 40 nM.

Regarding `COC(=O)c1cccc(O)c1C(=O)c1c(O)cc(C(=O)OC2CNCC2Cc2ccc(O)cc2)cc1O` (stereo not drawn), the IC50 in test [1] was determined as 500 nM; in test [2] it was 250 nM; in test [3], 100 nM; in test [4], 110 nM; in test [6] it was 380 nM; in test [7], 2200 nM.

Turning to `COC(=O)c1cccc(O)c1C(=O)c1c(O)cc(C(=O)OCCCc2ccc(O)cc2)cc1O`, the IC50 in test [1] came out at 170 nM; in test [2] it was 750 nM; in test [3], 300 nM; in test [4] it was 460 nM; in test [6] it was 4100 nM; in test [7], 7800 nM.
